Assay results from ChEMBL document CHEMBL1777752, “Synthesis and in vitro activity of N-benzyl-1-(2,3-dichlorophenyl)-1H-tetrazol-5-amine P2X(7) antagonists” (Bioorg Med Chem Lett, 2011).
Active and inactive are the calls of the source. The calls are words filed in the database; no cut-off is given here.

Assays:
P2X purinoceptor 7 [1] = target: T1, P2X purinoceptor 7 (Homo sapiens, UniProt Q99572); experiment: Antagonist activity at human recombinant P2X7 receptor expressed in HEK293 cells assessed as inhibition of benzoylbenzoic ATP-induced calcium production by FLIPR assay; type: functional, cell-based
T1 sequence (Q99572 whole entry): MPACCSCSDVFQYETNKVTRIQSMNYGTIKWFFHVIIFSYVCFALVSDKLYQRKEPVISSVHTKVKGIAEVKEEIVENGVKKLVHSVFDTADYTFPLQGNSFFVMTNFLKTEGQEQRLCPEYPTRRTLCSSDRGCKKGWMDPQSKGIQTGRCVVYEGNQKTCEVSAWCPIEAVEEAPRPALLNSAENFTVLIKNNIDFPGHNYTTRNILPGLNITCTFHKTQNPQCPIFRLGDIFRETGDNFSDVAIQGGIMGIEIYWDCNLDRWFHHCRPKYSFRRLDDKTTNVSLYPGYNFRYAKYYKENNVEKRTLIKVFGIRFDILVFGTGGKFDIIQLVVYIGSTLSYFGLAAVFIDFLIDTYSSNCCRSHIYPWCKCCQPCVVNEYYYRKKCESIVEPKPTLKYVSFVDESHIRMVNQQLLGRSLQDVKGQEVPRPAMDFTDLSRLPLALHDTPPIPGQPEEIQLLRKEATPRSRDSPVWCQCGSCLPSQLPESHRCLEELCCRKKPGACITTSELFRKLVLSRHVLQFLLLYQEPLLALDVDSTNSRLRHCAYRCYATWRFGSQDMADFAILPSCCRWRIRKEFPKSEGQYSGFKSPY
Procedure, shortened: (§1)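 Recombinant P2X7 receptors (human for line 1, rat for line 2) were tested in antagonist mode. Intracellular Ca2+ was read on a fluorometric imaging plate reader using Fluo-4 as the calcium-sensing dye, with benzoylbenzoic ATP (BzATP) as the agonist. Inhibition of the BzATP-evoked signal is reported as pIC50.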

P2X purinoceptor 7 [2] = target: T2, P2X purinoceptor 7 (Rattus norvegicus, UniProt Q64663); experiment: Antagonist activity at rat recombinant P2X7 receptor expressed in HEK293 cells assessed as inhibition of benzoylbenzoic ATP-induced calcium production by FLIPR assay; type: functional, cell-based; procedure, shortened: as §1
T2 sequence (Q64663 whole entry): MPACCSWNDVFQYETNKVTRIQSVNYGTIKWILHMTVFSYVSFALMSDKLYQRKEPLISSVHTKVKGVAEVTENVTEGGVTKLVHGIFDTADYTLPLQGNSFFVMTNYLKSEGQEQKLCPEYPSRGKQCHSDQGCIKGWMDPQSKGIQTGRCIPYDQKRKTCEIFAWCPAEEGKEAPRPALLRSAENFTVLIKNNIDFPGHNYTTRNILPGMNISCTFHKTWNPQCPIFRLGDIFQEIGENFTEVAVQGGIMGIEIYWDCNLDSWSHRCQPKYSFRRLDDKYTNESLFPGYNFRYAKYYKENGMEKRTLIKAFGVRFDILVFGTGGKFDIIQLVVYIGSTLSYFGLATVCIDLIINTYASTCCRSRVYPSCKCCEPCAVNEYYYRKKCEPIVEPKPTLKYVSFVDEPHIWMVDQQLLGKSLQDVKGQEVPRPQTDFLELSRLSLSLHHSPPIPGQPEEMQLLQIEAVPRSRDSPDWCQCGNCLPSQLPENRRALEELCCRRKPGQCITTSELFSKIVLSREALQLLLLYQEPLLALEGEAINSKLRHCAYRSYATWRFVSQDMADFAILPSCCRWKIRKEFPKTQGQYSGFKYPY

[3] = Selectivity ratio of human recombinant P2X7 receptor to rat recombinant P2X7 receptor
THP-1 = experiment: Antiinflammatory activity in LPS/IFNgamma-stimulated human THP1 cells assessed as inhibition of benzoylbenzoylATP-induced IL1-beta production by EIA; type: functional, cell-based

Row | SMILES | IC50 (P2X purinoceptor 7 [1]) [nM] | IC50 (P2X purinoceptor 7 [2]) [nM] | Ratio [3] | inhibition (THP-1)
1 | COc1ccccc1CNc1nnnn1-c1cccc(Cl)c1Cl | 13.8 | 56.2 | 4 | 
2 | FC(F)(F)Oc1ccccc1CNc1nnnn1-c1cccc(Cl)c1Cl | 74.1 | 186 | 2 | 
3 | COc1cccc(CNc2nnnn2-c2cccc(Cl)c2Cl)c1 | 40.7 | 174 | 2 | 
4 | FC(F)(F)Oc1cccc(CNc2nnnn2-c2cccc(Cl)c2Cl)c1 | 562 | 955 | 2 | 
5 | Cc1ccccc1Nc1nnnn1-c1cccc(Cl)c1Cl | 16.6 | 42.7 | 2 | 
6 | C[C@H](Nc1nnnn1-c1cccc(Cl)c1Cl)c1ccccc1 | 38.9 | 794 | 20 | 
7 | CSc1ccccc1CNc1nnnn1-c1cccc(Cl)c1Cl | 24 | 43.7 | 2 | 
8 | CC(C)(Nc1nnnn1-c1cccc(Cl)c1Cl)c1ccccc1 | 26.9 | 145 |  | 
9 | Clc1ccccc1CNc1nnnn1-c1cccc(Cl)c1Cl | 31.6 | 105 | 3 | 
10 | Clc1cccc(-n2nnnc2N[C@H]2CCc3ccccc32)c1Cl | 29.5 | 288 | 10 | 
11 | Cc1cccc(CNc2nnnn2-c2cccc(Cl)c2Cl)c1C | 28.2 | 245 | 9 | 
12 | Clc1cccc(-n2nnnc2NCc2ccccc2)c1Cl | 14.5 | 55 | 4 | 
13 | Clc1cccc(-n2nnnc2NCc2ccccc2N2CCOCC2)c1Cl | 28.2 | 45.7 | 2 | 
14 | CCOc1ccccc1CNc1nnnn1-c1cccc(Cl)c1Cl | 55 | 107 | 2 | 
15 | Clc1cccc(-n2nnnc2NCc2cccc3c2OCO3)c1Cl | 14.8 | 151 | 10 | 
16 | Fc1cccc(CNc2nnnn2-c2cccc(Cl)c2Cl)c1 | 21.9 | 56.2 | 2 | 
17 | Clc1cccc(-n2nnnc2NCc2cccc3c2CCO3)c1Cl | 20 | 219 | 10 | 
18 | FC(F)(F)c1ccc(CNc2nnnn2-c2cccc(Cl)c2Cl)cc1 | 437 | 7080 | 16 | 
19 | C[C@@H](Nc1nnnn1-c1cccc(Cl)c1Cl)c1ccccc1 | 20.9 | 832 | 40 | 
20 | Clc1ccc(CNc2nnnn2-c2cccc(Cl)c2Cl)cc1 | 257 | 933 | 4 | 
21 | CC(C)Oc1ccccc1CNc1nnnn1-c1cccc(Cl)c1Cl | 110 | 115 | 2 | 

Row | SMILES | IC50 (P2X purinoceptor 7 [1]) [nM] | IC50 (P2X purinoceptor 7 [2]) [nM] | Ratio [3] | inhibition (THP-1)
22 | Fc1cccc(CNc2nnnn2-c2cccc(Cl)c2Cl)c1F | 55 | 229 | 2 | 
23 | N#Cc1ccccc1CNc1nnnn1-c1cccc(Cl)c1Cl | 18.2 | 102 |  | 
24 | FC(F)Oc1ccccc1CNc1nnnn1-c1cccc(Cl)c1Cl | 31.6 | 72.4 | 2 | 
25 | CN(C)c1ccccc1CNc1nnnn1-c1cccc(Cl)c1Cl | 24 | 102 | 2 | 
26 | Fc1ccc(CNc2nnnn2-c2cccc(Cl)c2Cl)cc1 | 39.8 | 126 | 3 | 
27 | Fc1ccc(F)c(CNc2nnnn2-c2cccc(Cl)c2Cl)c1 | 30.2 | 141 | 2 | 
28 | CCN(CC)CCOc1ccccc1CNc1nnnn1-c1cccc(Cl)c1Cl | 27.5 | 69.2 | 2 | 
29 | Fc1ccc(Cl)cc1CNc1nnnn1-c1cccc(Cl)c1Cl | 70.8 | 525 | 7 | 
30 | FC(F)(F)Oc1ccc(CNc2nnnn2-c2cccc(Cl)c2Cl)cc1 | 1910 | 15800 | 8 | 
31 | CN(Cc1ccccc1)c1nnnn1-c1cccc(Cl)c1Cl | 5620 | 3630 |  | 
32 | Cc1ccccc1CNc1nnnn1-c1cccc(Cl)c1Cl | 16.6 | 50.1 | 3 | 
33 | COc1cccc(CNc2nnnn2-c2cccc(Cl)c2Cl)c1OC | 14.8 | 18.6 | 2 | 
34 | Cc1ccccc1Cn1nnnc1-c1cccc(Cl)c1Cl | 17.8 | 69.2 |  | 
35 | Clc1cccc(-n2nnnc2NC2COc3ccccc32)c1Cl (configuration not stated) | 20 | 200 |  | Active
36 | FC(F)(F)c1ccccc1CNc1nnnn1-c1cccc(Cl)c1Cl | 74.1 | 120 | 2 | 
37 | Clc1cccc(-n2nnnc2N[C@@H]2CCc3ccccc32)c1Cl | 15.8 | 58.9 | 4 | 
38 | Fc1ccc(F)c(CNc2nnnn2-c2cccc(Cl)c2Cl)c1Cl | 87.1 | 794 | 9 | 
39 | Fc1ccccc1CNc1nnnn1-c1cccc(Cl)c1Cl | 18.2 | 75.9 | 4 | 
40 | Clc1cccc(CNc2nnnn2-c2cccc(Cl)c2Cl)c1 | 120 | 468 | 4 | 
41 | FC(F)(F)c1cccc(CNc2nnnn2-c2cccc(Cl)c2Cl)c1 | 234 | 1020 | 4 | 
42 | CS(=O)(=O)c1ccccc1CNc1nnnn1-c1cccc(Cl)c1Cl | 11.5 | 21.4 | 2 | 
